Screening results as filed in PubChem BioAssay.
Compounds with a hit are over-represented: about 4.5% of the library has one in this group of screens.
PERK inh: inhibitors of human PERK kinase. CHO PERK-DD fusion, SEAP luminescence translation reporter. inhibition, % at 5.6 µM. AID 1416. Q9NZJ5. 220,000 tested, 0.17% active;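 active = inhibition above the mean inhibition of all tested compounds plus 3 SD, set separately per screening campaign, cut at about 2.9% in these data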;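 note: PERK kinase domain activated by AP20187 dimerizer at 100 nM; 0% = DMSO with dimerizer and 100% = rapamycin at 8.4 µM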
Mdm2 ligase inh: blocks human Mdm2 ubiquitin ligase activity | Q00987 | cell-based MDM2 ubiquitination luciferase reporter, 2 h; 0 = plate control, 100 = twice control, blank-subtracted | signal enhancement, % at 5 µM | 210,000 tested, 0.11% active | AID 1230;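 active = signal enhancement of 30% or more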;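 note: luminescence tracks abundance of the self-degrading MDM2-luciferase fusion protein; higher signal means inhibition of MDM2 E3 ligase activity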
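Buffer or medium: Cells held in DMEM | Assay system: Stable mammalian line carrying autodegrading MDM2–luciferase fusion reporter | Quantity: 2000 cells/well | Times: 4 h settle plus 2 h compound, 37 °C | Doses: One concentration, 5 µM, with 0.2% DMSO | Technique: Luminescence with SteadyLite reagent, 15 min at room temperature | Benchmarks: Plate controls and plate blanks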
STAT1 activator: STAT1 signaling activation; NIH 3T3 STAT1-luciferase reporter, IFN-gamma, luminescence; 100% = IFN-gamma alone, no compound; activation (% of control), % at 5.5 µM; 200,000 tested, 2.6% active; AID 932;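 active = activation above the screen-wide mean activation plus 3 SD, cut at about 130% in these data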;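 note: raw ratio to IFN-gamma control signal so 100% means no change and 0% no light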
APP 5'UTR act: APP 5'UTR luciferase reporter activation; SH-SY5Y APP 5'UTR luciferase reporter, luminescence; zero percent = DMSO vehicle wells; AID 1276; 190,000 tested, 1% active; activation, % at 2 µM;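 active = activation above a set limit, based on mean plus 3 SD of controls, cut at about 140% in these data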
AHR act: activates the human aryl hydrocarbon receptor | P35869 | AHR-responsive luciferase reporter cells, luminescence | activation, % at 5 µM | 320,000 tested, 2.5% active | AID 2796; in the data active = activation above about 47%;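 note: 0% = vehicle wells and 100% = reference agonist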
Target sequence (P35869 whole entry, looked up): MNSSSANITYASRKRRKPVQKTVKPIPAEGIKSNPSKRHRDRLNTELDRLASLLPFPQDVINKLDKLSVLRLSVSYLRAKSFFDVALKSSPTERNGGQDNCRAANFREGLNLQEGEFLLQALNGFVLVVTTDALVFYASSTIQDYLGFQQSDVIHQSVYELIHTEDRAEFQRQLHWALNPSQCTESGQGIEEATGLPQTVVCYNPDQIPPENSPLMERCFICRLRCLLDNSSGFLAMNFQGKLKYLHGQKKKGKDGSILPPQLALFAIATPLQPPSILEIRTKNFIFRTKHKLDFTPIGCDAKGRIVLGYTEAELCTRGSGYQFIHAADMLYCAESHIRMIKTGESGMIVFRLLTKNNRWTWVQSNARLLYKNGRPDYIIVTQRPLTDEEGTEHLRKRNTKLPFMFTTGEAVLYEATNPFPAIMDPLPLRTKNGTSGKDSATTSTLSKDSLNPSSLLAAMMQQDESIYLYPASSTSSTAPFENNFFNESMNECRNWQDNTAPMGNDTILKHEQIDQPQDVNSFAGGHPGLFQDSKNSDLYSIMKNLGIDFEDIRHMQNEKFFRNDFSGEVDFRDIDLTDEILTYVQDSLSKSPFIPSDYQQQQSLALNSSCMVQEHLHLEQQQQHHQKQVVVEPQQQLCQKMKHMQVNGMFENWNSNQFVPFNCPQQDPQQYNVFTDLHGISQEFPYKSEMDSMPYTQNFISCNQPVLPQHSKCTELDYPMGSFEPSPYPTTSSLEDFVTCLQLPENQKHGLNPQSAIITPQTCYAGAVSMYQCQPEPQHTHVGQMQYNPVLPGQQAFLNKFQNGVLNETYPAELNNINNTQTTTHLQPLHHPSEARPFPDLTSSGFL
NF-kB expr up: NF-kB expression increase, human neuronal cells. NF-kB reporter expression; hits give high values. fold change at 12.5 µM. 190,000 tested, 1.6% active. AID 1239; in the data active = fold change above about 3.3
STAT1 act conf: STAT1 activation, confirmation assay; shares compounds with STAT1 activator; NIH 3T3 STAT1-luciferase reporter, IFN-gamma potentiation, luminescence; 100% = IFN-gamma EC80 alone, no compound; activation (% of control), % at 5.7 µM; 1,200 tested, 97% active; AID 1262;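 active = activation above a set limit carried over from the earlier primary STAT1 screen, cut at about 140% in these data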;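 note: simple ratio to median IFN-gamma plus DMSO wells so 0% means no light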
NFkB act: NF-kappaB activation in STAT1 activator counter-screen; activation (% of control), % at 5.7 µM; shares compounds with STAT1 activator; AID 1306; HEK293T NF-kB luciferase reporter, TNF-alpha stimulated, luminescence; 100% = TNF-alpha with vehicle only; 1,200 tested, 43% active;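 active = activation above the mean of solvent-only control wells plus 3 SD, set per campaign, cut at about 130% in these data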;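 note: TNF-alpha given at a submaximal dose yielding about 80% of full reporter signal; values are well signal over median control so 100% means no change and 0% no light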
STAT3 act 2: counter-screen for STAT1 activators: human STAT3 activation; U3A cells STAT3-luciferase reporter, IL-6, luminescence; cells lack STAT1; 100 = IL-6 alone, no compound effect; activation (% of control), % at 5.7 µM; 1,200 tested, 46% active; AID 1316; shares compounds with STAT1 activator;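 active = activation above the solvent-only control well mean plus 3 SD, set per plate batch, cut at about 110% in these data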;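 note: 0% = no luminescence and 100% = median IL-6 plus DMSO wells; higher means more STAT3 reporter activation so hits are non-selective activators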
AHR act cf: human AHR activation, confirmation; shares compounds with AHR act; human cells, AHR-responsive luciferase reporter, luminescence; activation, % at 9 µM; 2,300 tested, 87% active; AID 2845; in the data active = activation above about 49%;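 note: HepG2 hepatoma cells carrying a DRE-driven firefly luciferase reporter; 0% = vehicle wells and 100% = reference agonist wells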
PXR counter: activates human PXR in AHR activator counter-screen; cell-based PXR reporter, luciferase luminescence; activation, % at 11.6 µM; AID 434939; 2,300 tested, 88% active; shares compounds with AHR act; in the data active = activation above about 11%;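 note: human hepatoma DPX-2 cells expressing full-length human PXR; 0% = DMSO and 100% = reference agonist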
An asterisk follows results filed as active; . = not tested or not shown.

SMILES	PERK inh	Mdm2 ligase inh	STAT1 activator	APP 5'UTR act	AHR act	NF-kB expr up	others
O=C1CN=C(c2ccc(Cl)cc2)c2oc3ccccc3c2N1	-1	-6	.	.	104*	.	AHR act cf=119*;PXR counter=31*
C=CCc1cc(C=C2C(=O)N(C)C(=O)N(C)C2=O)cc(OCC)c1OCc1ccccc1	0	3	99	-9	17	1.2
NC(=O)Nc1ccc(C(=O)OCC(=O)Nc2ccc(Cl)cc2C(=O)c2ccccc2)cc1	1	7	99	-2	93*	1.1	AHR act cf=5;PXR counter=14*
N=C1c2ccccc2CN1CC(=O)c1ccccc1	0	-18	182*	143*	46	7.8*	STAT1 act conf=154*;NFkB act=130;STAT3 act 2=119*
O=C1Nc2ccccc2/C1=C/c1cnc[nH]1	0	-14	117	1	10	0.6
O=c1[nH]c(=O)n(C2CCCCCC2)c(O)c1C=NCc1cccnc1	1	2	.	.	3	.
COC(=O)C1=C(c2cccc(C#N)c2)C[C@@H]2CC[C@H]1N2C(=O)NCC1CC1	.	.	.	.	0	.
CC1CCCC(C)N1/N=C/c1c[nH]c2ccc(Br)cc12 (configuration not stated)	0	7	87	4	89*	0.81	AHR act cf=83*;PXR counter=60*
COc1ccc2oc3c(c2c1)NC(=O)CN=C3c1ccccc1	0	0	88	20	13	0.91
CN1CCC(c2c[nH]c3ccccc23)C1 (configuration not stated)	0	.	.	.	34	.
N#CSCC(=O)N1c2ccccc2CCc2ccccc21	0	19	96	-19	-2	1.1
CC(=O)Nc1ccccc1C(=O)OCC(=O)c1ccc2c(c1)OCCO2	0	-22	175*	77	5	0.63	STAT1 act conf=203*;NFkB act=120;STAT3 act 2=116*
COc1ccc2nc(/N=C/c3c(O)n(-c4cccc(Cl)c4)c(=O)[nH]c3=O)sc2c1	2.9*	3	104	-2	18	1.2
CC1CCN(CC(=O)c2cccc(C(F)(F)F)c2)CC1	.	.	.	.	8	.
COc1ccccc1-n1c(CNCC2CCCO2)nc2ccccc2c1=O (configuration not stated)	0	-4	105	18	81*	1.1	AHR act cf=48*;PXR counter=37*
CC(=O)Nc1ccccc1C(=O)OCc1ccc(F)cc1	0	-16	175*	6	-2	0.97	STAT1 act conf=125;NFkB act=109;STAT3 act 2=97
Cc1cccc(-n2c(/C=C/c3ccc([N+](=O)[O-])o3)nc3ccccc3c2=O)c1	0	-8	100	.	-1	1
O=c1c2ccccc2nc(CSc2ncnc3nc[nH]c23)n1-c1ccccc1	1	-12	104	6	0	3.9*
Cc1ccnc(-n2c(C)nc3ccccc3c2=O)c1	1	1	99	35	13	0.91
COc1ccc2c(c1)/C(=C/c1cnc[nH]1)C(=O)N2	.	.	.	.	248*	.	AHR act cf=49*;PXR counter=15*
CC1(C)C2SCC(=O)N2CCN1CC(=O)NN (configuration not stated)	-1	-15	.	.	3	.
O=c1[nH]c(=O)n(-c2cccc(Cl)c2)c(O)c1/C=N/c1ccccn1	0	-3	100	-1	10	1
O=P1(Oc2ccccc2)C[C@@H](O)[C@@H](O)[C@H](COCc2ccccc2)O1 (some centres not stated)	.	-5	.	.	0	.
CN1C2CCC1/C(=C/c1ccccn1)C(=O)/C2=C\c1ccccn1	-1	-5	209*	-95	-1	0.47	STAT1 act conf=477*;NFkB act=252*;STAT3 act 2=57
Nc1ccccc1C(=O)OCCOc1ccccc1	0	-59	109	182*	1	6.7*
SMILES	PERK inh	Mdm2 ligase inh	STAT1 activator	APP 5'UTR act	AHR act	NF-kB expr up	others
O=C(COc1ccccc1)c1cn(Cc2ccccc2)c2ccccc12	0	-9	93	-10	84*	1.3	AHR act cf=66*;PXR counter=103*
Cc1cccc(N2CCc3c2nc2ccccc2c3N)c1	-1	-16	98	13	83*	0.77	AHR act cf=86*;PXR counter=55*
CC(C)=CCOc1c2occc2cc2ccc(=O)oc12	0	.	.	-5	114*	2	AHR act cf=86*;PXR counter=78*
O=c1c2ccccc2nc(/C=C/c2ccc([N+](=O)[O-])o2)n1-c1ccc(O)cc1	1	2	326*	-80	.	1.6	STAT1 act conf=175*;NFkB act=154*;STAT3 act 2=101
Nc1ccccc1C(=O)OCC(=O)N1CCc2ccccc21	-1	-10	154*	13	.	2.2	STAT1 act conf=168*;NFkB act=116;STAT3 act 2=97
N=C1c2ccccc2CN1NC(=O)c1ccccc1	2	3	103	38	13	1.2
NCc1cc(=O)[nH]o1	.	.	.	.	1	.
O=c1c2ccccc2nc(CSc2ncnc3nc[nH]c23)n1-c1ccccc1Cl	-1	-4	97	-5	4	0.61
Nc1cc(Cl)cc(Cl)c1	.	.	.	.	0	.
CCOc1cc2c(cc1OCC)-n1cccc1C(c1cccc([N+](=O)[O-])c1)NC2 (configuration not stated)	.	.	.	.	5	.
